Measured values from publication PMC11484934 (Nature Communications, 2024).
Each block holds one compound with its values, some of them ahead of it.

What was measured:
HepG2 cells [1] = assay: LC-MS/MS quantification of intracellular FBP concentrations; assay type: cell-based, human; settings: HepG2 cells treated with 10 mM FBP, 30 min
Procedure, shortened: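 HepG2 cells (2 × 10^6/well, triplicates) were allowed to adhere overnight. They were treated 0.5 h with 10 mM test compound or H2O in 5 mM or 25 mM glucose medium. After PBS washes, cells were extracted in cold 80% MeOH containing 13C6-labelled internal standard (0.1 µg/mL), centrifuged and dried. Extracts were run by HILIC (BEH Amide) LC-MS/MS in negative mode, 10 mM NH4HCO3/MeCN.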

recombinant human OXSR1 = recombinant human OXSR1 (Homo sapiens, UniProt O95747); assay: Thermal shift assay with purified recombinant protein; assay type: binding; settings: recombinant human OXSR1, FBP vs H2O, CBB staining
Sequence of recombinant human OXSR1 (O95747 whole entry): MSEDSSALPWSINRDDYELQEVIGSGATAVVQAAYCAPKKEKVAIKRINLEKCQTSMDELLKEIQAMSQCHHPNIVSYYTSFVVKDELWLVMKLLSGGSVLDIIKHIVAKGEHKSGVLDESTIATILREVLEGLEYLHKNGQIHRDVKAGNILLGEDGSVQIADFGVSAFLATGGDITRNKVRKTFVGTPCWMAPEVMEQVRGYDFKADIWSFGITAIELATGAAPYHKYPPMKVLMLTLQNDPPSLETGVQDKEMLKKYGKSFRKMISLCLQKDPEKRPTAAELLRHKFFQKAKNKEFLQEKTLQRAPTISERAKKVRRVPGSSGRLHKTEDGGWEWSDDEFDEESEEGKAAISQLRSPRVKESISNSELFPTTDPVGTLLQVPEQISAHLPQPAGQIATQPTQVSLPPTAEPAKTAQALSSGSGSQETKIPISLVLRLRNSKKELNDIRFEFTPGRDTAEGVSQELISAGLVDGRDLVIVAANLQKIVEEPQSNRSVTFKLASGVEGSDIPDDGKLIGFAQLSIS
Procedure, shortened: (§1)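 Purified recombinant human protein (0.2 μg/μL) was treated with test compound or H2O for 30 min at 25 °C. It was split into six aliquots, each heated in parallel for 3 min at its set temperature, then spun 20,000 g for 20 min at 4 °C. Supernatants were run on SDS-PAGE and stained with Coomassie blue.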

sgCTRL HepG2 cells [2] = assay: Lactate production, sgCTRL HepG2 cells; assay type: cell-based, human; settings: FBP 10 mM, 30 min
Procedure, shortened: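 HepG2 cells were cultured overnight in 96 wells, then treated with H2O or 10 mM test compound for 0.5 h, or with H2O or 1 mM derivative for 24 h. Lactate in the culture medium was measured with a lactate assay kit.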

PGM1 [3] = target: T1, PGM1 (Homo sapiens, UniProt P36871); assay: PGM1 enzyme activity assay; assay type: biochemical
T1 sequence (P36871 1-580 isoform P36871-2): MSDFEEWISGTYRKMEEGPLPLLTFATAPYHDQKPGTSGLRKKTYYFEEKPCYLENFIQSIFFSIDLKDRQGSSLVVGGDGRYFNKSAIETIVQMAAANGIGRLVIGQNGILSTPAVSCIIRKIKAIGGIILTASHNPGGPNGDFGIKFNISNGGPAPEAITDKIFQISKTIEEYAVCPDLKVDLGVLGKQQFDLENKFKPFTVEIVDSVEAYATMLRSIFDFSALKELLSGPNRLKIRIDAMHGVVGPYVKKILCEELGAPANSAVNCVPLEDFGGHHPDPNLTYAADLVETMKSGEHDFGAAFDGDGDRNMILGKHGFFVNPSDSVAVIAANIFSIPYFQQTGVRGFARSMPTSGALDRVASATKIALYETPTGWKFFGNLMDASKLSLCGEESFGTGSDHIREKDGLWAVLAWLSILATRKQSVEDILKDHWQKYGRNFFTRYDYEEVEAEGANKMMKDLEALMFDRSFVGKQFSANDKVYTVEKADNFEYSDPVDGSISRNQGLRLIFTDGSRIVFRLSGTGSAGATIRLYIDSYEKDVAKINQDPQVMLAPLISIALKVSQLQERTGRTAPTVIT

recombinant PGAM1 [4] = target: T2, recombinant PGAM1 (Homo sapiens, UniProt P18669); assay: Microscale thermophoresis; assay type: binding
T2 sequence (P18669 whole entry): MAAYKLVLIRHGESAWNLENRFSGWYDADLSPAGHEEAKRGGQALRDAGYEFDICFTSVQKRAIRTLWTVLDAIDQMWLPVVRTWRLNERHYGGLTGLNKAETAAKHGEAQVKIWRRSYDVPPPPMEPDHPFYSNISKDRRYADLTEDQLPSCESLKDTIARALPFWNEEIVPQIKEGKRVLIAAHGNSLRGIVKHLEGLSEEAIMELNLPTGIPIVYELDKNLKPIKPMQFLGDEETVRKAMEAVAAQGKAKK
Procedure, shortened: (§2)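 Purified protein was labelled on lysines with a RED-NHS dye. It was mixed with test compound in 50 mM Tris-HCl pH 7.5, 100 mM NaCl, 0.05% Tween-20 and incubated 30 min at room temperature in the dark. The mix was loaded into capillaries for microscale thermophoresis on a Monolith NT.115.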

PGAM1-H11A = target: T3, PGAM1-H11A (Homo sapiens, UniProt P18669, H11A); assay: PGAM1 enzyme activity assay, H11A mutant; assay type: biochemical
T3 sequence (P18669 1-254 H11A): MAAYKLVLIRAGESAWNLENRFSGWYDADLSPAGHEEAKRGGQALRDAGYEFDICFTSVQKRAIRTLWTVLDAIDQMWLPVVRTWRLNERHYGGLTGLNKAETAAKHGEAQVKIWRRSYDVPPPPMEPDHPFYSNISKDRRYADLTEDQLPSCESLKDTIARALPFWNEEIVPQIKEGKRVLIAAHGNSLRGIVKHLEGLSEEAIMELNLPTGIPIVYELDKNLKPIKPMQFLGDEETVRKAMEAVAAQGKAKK

recombinant human RAN = assay: Thermal shift assay with purified recombinant protein; assay type: binding; settings: FBP vs H2O, CBB staining
Procedure, shortened: as §1

PGM1 [5] = target: T1, PGM1; assay: Microscale thermophoresis; assay type: binding
Procedure, shortened: as §2

PGM1 [6] = target: T1, PGM1; assay: Thermal shift assay with purified recombinant protein; assay type: binding; settings: recombinant human PGM1, FBP vs H2O, CBB staining
Procedure, shortened: as §1

[7] = target: Flag-tagged PGAM1 in HEK293T cells (Homo sapiens, UniProt P18669); assay type: cell-based; settings: 30 min, glucose-free medium
Sequence of Flag-tagged PGAM1 in HEK293T cells (P18669 whole entry): as the sequence (P18669 whole entry) above

sgPGAM1 HepG2 cells = assay: Cell viability / proliferation assay; assay type: cell-based, human; settings: sgPGAM1 HepG2, FBP 10 mM, 24 h, glucose-free medium
Procedure, shortened: (§3)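 HepG2 cells (5000/well) were allowed to adhere overnight. They were exposed 24 h to a dilution series of test compound in glucose-free or 5 mM glucose medium, or to derivatives in 25 mM glucose medium for 24 h or 48 h. Viability was read by CCK8 colorimetry. PGAM1-knockout cells were made with a LentiCRISPR v2 sgRNA (HEK293T-packaged lentivirus, polybrene 10 µg/mL for 24 h) and selected with puromycin.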

HepG2 cells [8] = assay: Cell viability / proliferation assay; assay type: cell-based, human; settings: sgCTRL HepG2, FBP 10 mM, 24 h, glucose-free medium
Procedure, shortened: as §3

PMM2 [9] = target: T4, PMM2 (Homo sapiens, UniProt O15305); assay: Microscale thermophoresis; assay type: binding
T4 sequence (O15305 1-246): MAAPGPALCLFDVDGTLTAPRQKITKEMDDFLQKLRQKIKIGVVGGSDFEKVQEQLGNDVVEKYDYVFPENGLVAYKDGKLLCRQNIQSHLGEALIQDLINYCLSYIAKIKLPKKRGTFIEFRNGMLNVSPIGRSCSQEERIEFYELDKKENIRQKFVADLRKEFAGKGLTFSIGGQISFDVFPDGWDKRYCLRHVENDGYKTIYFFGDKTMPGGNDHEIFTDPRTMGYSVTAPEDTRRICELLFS
Procedure, shortened: as §2

sgCTRL HepG2 cells [10] = assay: Glucose consumption, sgCTRL HepG2 cells; assay type: cell-based, human; settings: FBP 10 mM, 30 min
Procedure, shortened: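 HepG2 cells were cultured overnight in 96 wells, then treated with H2O or 10 mM test compound for 0.5 h, or with H2O or 1 mM derivative for 24 h. Glucose consumption from the culture medium was measured with a glucose oxidase kit.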

recombinant human PRPS1 = assay: Thermal shift assay with purified recombinant protein; assay type: binding; settings: recombinant human PRPS1, FBP vs H2O, CBB staining
Procedure, shortened: as §1

recombinant human GAPDH = recombinant human GAPDH (Homo sapiens, UniProt P04406); assay: as above; assay type: binding; settings: FBP vs H2O, CBB staining
Sequence of recombinant human GAPDH (P04406 43-335): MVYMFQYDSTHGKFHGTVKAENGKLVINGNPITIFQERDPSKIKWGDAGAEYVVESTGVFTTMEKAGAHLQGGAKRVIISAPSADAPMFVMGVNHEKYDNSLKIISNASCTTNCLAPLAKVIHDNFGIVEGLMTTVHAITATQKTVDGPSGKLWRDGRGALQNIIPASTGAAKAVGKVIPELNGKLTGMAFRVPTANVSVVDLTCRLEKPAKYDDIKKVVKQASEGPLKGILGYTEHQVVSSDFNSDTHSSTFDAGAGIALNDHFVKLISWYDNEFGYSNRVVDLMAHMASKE
Procedure, shortened: as §1

recombinant PGAM1 [11] = target: T2, recombinant PGAM1; assay: PGAM1 enzyme activity assay; assay type: biochemical; settings: for effect on PGAM1 enzymatic activity: PGAM1 enzymatic assay
HepG2 cells [12] = assay: LC-MS/MS detection of 3-PG and 2-PG; assay type: cell-based, human; settings: 10 mM FBP, 30 min
Procedure, shortened: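 HepG2 cells (2 × 10^6/well, triplicates) were treated with 10 mM test compound for 0.5 h in 5 mM glucose, or H2O as control. Cells were extracted in cold 80% MeOH and analysed by HILIC LC-MS/MS in negative mode. The 3-PG and 2-PG fraction came from the m/z 97/(79 + 97) fragment ratio against standard-mixture curves. Values were scaled to the WT total mono-PG concentration.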

recombinant human HDAC2 = recombinant human HDAC2 (Homo sapiens, UniProt Q92769); assay: Thermal shift assay with purified recombinant protein; assay type: binding; settings: recombinant human HDAC2, FBP vs H2O, CBB staining
Sequence of recombinant human HDAC2 (Q92769 whole entry): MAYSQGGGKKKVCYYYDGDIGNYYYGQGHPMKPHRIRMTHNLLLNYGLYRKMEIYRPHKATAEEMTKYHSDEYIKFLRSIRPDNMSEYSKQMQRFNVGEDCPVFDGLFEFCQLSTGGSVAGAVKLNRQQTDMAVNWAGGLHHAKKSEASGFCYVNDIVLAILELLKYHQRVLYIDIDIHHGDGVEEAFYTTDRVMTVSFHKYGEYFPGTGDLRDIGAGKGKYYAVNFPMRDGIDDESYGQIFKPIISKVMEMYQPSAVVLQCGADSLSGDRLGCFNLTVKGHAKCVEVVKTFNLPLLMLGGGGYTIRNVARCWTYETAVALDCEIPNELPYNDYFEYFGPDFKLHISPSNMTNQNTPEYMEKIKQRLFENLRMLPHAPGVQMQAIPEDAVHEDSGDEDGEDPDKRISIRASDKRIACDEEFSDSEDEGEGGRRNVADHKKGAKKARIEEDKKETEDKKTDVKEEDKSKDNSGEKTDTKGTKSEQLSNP
Procedure, shortened: as §1

PMM2 [13] = target: T4, PMM2; assay: PMM2 enzyme activity assay; assay type: biochemical
recombinant PGAM1 [14] = target: T2, recombinant PGAM1; assay: Histidine phosphorylation of recombinant PGAM1; assay type: biochemical; settings: for PGAM1 phosphorylation / 3-pHis modification: immunoblotting and Phos-tag SDS-PAGE
Procedure, shortened: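 Recombinant human PGAM1 was incubated with test compound. It was then analysed by Phos-tag SDS-PAGE or by immunoblotting with monoclonal antibodies specific for N3-phosphohistidine (3-pHis) and 1-phosphohistidine (1-pHis).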

PMM2 [15] = target: T4, PMM2; assay: Thermal shift assay with purified recombinant protein; assay type: binding; settings: recombinant human PMM2, FBP vs H2O, CBB staining
Procedure, shortened: as §1

PGAM1 phosphorylation / 3-pHis modification (recombinant PGAM1 [14]; recombinant PGAM1): weak phosphorylation
Compound: C=C(OP(=O)(O)O)C(=O)O [PEP, phosphoenolpyruvate, reference compound]

effect on PGAM1 enzymatic activity (recombinant PGAM1 [11]): did not regulate the enzymatic activity
Compound: D-glucose-6-phosphate [G6P]

effect on PGAM1 enzymatic activity (recombinant PGAM1 [11]): did not regulate the enzymatic activity
Compound: D-mannose-6-phosphate [M6P]

More lines, now with the values behind:

Compound: O=C(COP(=O)(O)O)[C@@H](O)[C@H](O)[C@H](O)COP(=O)(O)O [FBP, fructose-1,6-bisphosphate]
intracellular FBP concentration after exogenous treatment (HepG2 cells [1]): 1.435 ± 0.062 mM
thermal stability of recombinant protein (recombinant human OXSR1): reduced
lactate production (sgCTRL HepG2 cells [2]): significant increases
IC50 (PGM1 [3]): 2790 µM
Kd (recombinant PGAM1 [4]): 166 µM
activation effect towards PGAM1-H11A mutant (PGAM1-H11A): lost its activation effect
thermal stability of recombinant protein (recombinant human RAN): reduced
Kd (PGM1 [5]): 235 µM
thermal stability of recombinant protein (PGM1 [6]): increased
histidine phosphorylation of Flag-tagged PGAM1 in living cells [7]: Dose-dependent histidine phosphorylation
effect on cell proliferation in PGAM1-knockout cells (sgPGAM1 HepG2 cells): abolished
cell proliferation (HepG2 cells [8]): significantly upregulated
Kd (PMM2 [9]): 247 µM
glucose consumption (sgCTRL HepG2 cells [10]): significant increases
thermal stability of recombinant protein (recombinant human PRPS1): increased
thermal stability of recombinant protein (recombinant human GAPDH): increased
EC50 (recombinant PGAM1 [11]): 480 µM
effect on PGAM1 enzymatic activity (recombinant PGAM1 [11]): could activate the enzyme
2-PG/3-PG ratio (HepG2 cells [12]): significant increased
thermal stability of recombinant protein (recombinant human HDAC2): reduced
IC50 (PMM2 [13]): 7910 µM
concentration able to phosphorylate PGAM1 (recombinant PGAM1 [14]; concentration-dependent immunoblotting, recombinant PGAM1): 1 mM
PGAM1 phosphorylation / 3-pHis modification (recombinant PGAM1 [14]; recombinant PGAM1): act as a phosphate donor to form 3-pHis modification
time after which 3-pHis modification decayed (recombinant PGAM1 [14]; time-dependent PGAM1 histidine phosphorylation): > 4 h
thermal stability of recombinant protein (PMM2 [15]): increased

Compound: O=P(O)(O)O[C@H]1O[C@H](CO)[C@@H](O)[C@H](O)[C@H]1O [G1P, α-D-glucose-1-phosphate]
effect on PGAM1 enzymatic activity (recombinant PGAM1 [11]): did not regulate the enzymatic activity

Compound: fructose-1-phosphate [F1P]
effect on PGAM1 enzymatic activity (recombinant PGAM1 [11]): did not regulate the enzymatic activity

Compound: fructose-6-phosphate [F6P]
effect on PGAM1 enzymatic activity (recombinant PGAM1 [11]): did not regulate the enzymatic activity
